Data taken from ChEMBL document CHEMBL1649302, “New small-molecule inhibitor class targeting human immunodeficiency virus type 1 virion maturation” (Antimicrob Agents Chemother, 2009).
Active and inactive are the calls of the source. No cut-off for these calls is given here.

Tests used:
[1] = test system: Human immunodeficiency virus 1; assay: Antiviral activity HIV1 98IN022 infected in human PBMC after 7 days by scintillation counting; assay type: functional, organism-based; details: Human immunodeficiency virus 1, 98IN022, 168 h
Procedure, shortened: (§1)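 PBMCs came from buffy coats pooled from 3–4 seronegative donors, were PHA-stimulated (1.5 μg/ml, 3 days) and frozen. Thawed cells were infected 1 h at 37°C with virus input set by TCID50, then pelleted and resuspended in IL-2 (10 ng/ml). They were plated at 4 × 10⁵ cells/ml onto compounds for 7 days at 37°C. Supernatant RT activity was measured by Quan-T-RT scintillation assay.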

[2] = test system: Human immunodeficiency virus 1; assay: Antiviral activity HIV1 93TH074 infected in human PBMC after 7 days by scintillation counting; assay type: functional, organism-based; details: Human immunodeficiency virus 1, 93TH074, 168 h; procedure, shortened: as §1
[3] = test system: Human immunodeficiency virus 1; assay: Antiviral activity against HIV1 harboring spacer peptide A1V mutant protein infected in human HeLa cells assessed as decrease in viral infection after […] by beta-galactosidase reporter gene assay; assay type: functional, organism-based; details: Human immunodeficiency virus 1, HeLa
Procedure, shortened: (§2)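 MT-2 cells were infected for 2 h with wild-type NL4-3 or recombinant NL4-3 carrying CA I201V or SP1 A1V. They were then cocultured with HeLa CD4 LTR/beta-Gal indicator cells in serially diluted compound. Beta-gal reporter was read after 4 days. EC50s are means ± SD of 3–6 experiments. Fold change is mutant EC50 divided by wild-type EC50.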

[4] = test system: Human immunodeficiency virus 1; assay: Antiviral activity HIV1 92US076 infected in human PBMC after 7 days by scintillation counting; assay type: functional, organism-based; details: Human immunodeficiency virus 1, 92US076, 168 h
Procedure, shortened: (§3)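 Fresh PBMCs from HIV/HBV-seronegative donors were PHA-stimulated (4 μg/ml, 48–72 h) and kept with IL-2 (20 U/ml), with at least two donors pooled. Cells were seeded at 5 × 10⁴/well and infected (final MOI ≅0.1) with nine compound concentrations in triplicate wells. After 7 days, reverse transcriptase activity was measured in cell-free supernatant.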

[5] = test system: Human immunodeficiency virus 1; assay: Antiviral activity HIV1 92BR030 infected in human PBMC after 7 days by scintillation counting; assay type: functional, organism-based; details: Human immunodeficiency virus 1, 92BR030, 168 h; procedure, shortened: as §3
[6] = test system: Human immunodeficiency virus 1; assay: Antiviral activity HIV1 92US660 infected in human PBMC after 7 days by scintillation counting; assay type: functional, organism-based; details: Human immunodeficiency virus 1, 92US660, 168 h; procedure, shortened: as §3
[7] = Therapeutic index, ratio of CC50 for human PBMC to EC50 for HIV1 92HT594 infected in human PBMC; details: read-out: TI
Procedure, shortened: (§4)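 Frozen PHA-stimulated (1.5 μg/ml, 3 days) buffy-coat PBMCs pooled from three or four seronegative donors. Infected with a TCID50-based virus input per 10⁶ cells for 1 h at 37°C, then pelleted and resuspended in 10 ng/ml IL-2. Plated at 4 × 10⁵ cells/ml on compound dilutions for 7 days at 37°C. Supernatant RT measured by Quan-T-RT. TI is mean CC50 divided by mean EC50.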

[8] = test system: Human immunodeficiency virus 1; assay: Antiviral activity HIV1 96USHIPS7 infected in human PBMC after 7 days by scintillation counting; assay type: functional, organism-based; details: Human immunodeficiency virus 1, 96USHIPS7, 168 h; procedure, shortened: as §3
[9] = test system: Human immunodeficiency virus 1; assay: Antiviral activity against HIV1 NL4-3 infected in HEK293 cells assessed as inhibition of viral p24 antigen production after 72 hrs
[10] = test system: Human immunodeficiency virus 1; assay: Antiviral activity HIV1 93BR023 infected in human PBMC after 7 days by scintillation counting; assay type: functional, organism-based; details: Human immunodeficiency virus 1, 93BR023, 168 h; procedure, shortened: as §3
[11] = test system: Human immunodeficiency virus 1; assay: Antiviral activity against HIV1 Ba-L infected in human PM1 cells assessed as inhibition of viral p24 antigen production after 5 days; assay type: functional, organism-based; details: Human immunodeficiency virus 1, Ba-L, PM1, 120 h
Procedure, shortened: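 PM1 cells (NL4-3, Ba-L) or MT-2 cells (92HT594, 92HT599) were infected at MOI 0.16 for 2 h and washed. They were plated at 1 × 10⁴ cells/well (2 × 10⁵/ml) onto half-log compound dilutions. Supernatant p24 was quantified by ELISA at day 5. EC50 was the concentration giving a 50% decrease versus infected, compound-free cells.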

[12] = Cytotoxicity against human MT2 cells after 6 days by XTT assay; assay type: cell-based
Procedure, shortened: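 Uninfected cells were incubated with half-log compound dilutions for 6 days, then given XTT/PMS for 4 h and read at 450 nm. CC50 was the concentration reducing formazan to 50% of uninfected, compound-free cells. Values are means ± SD from 3–5 experiments or individual values.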

[13] = Therapeutic index, ratio of CC50 for human PBMC to EC50 for HIV1 91US005 infected in human PBMC; details: read-out: TI
Procedure, shortened: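 TI was the mean PBMC CC50 divided by the mean EC50 from the 7-day PBMC reverse transcriptase assay.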

[14] = test system: Human immunodeficiency virus 1; assay: Antiviral activity HIV1 92TH026 infected in human PBMC after 7 days by scintillation counting; assay type: functional, organism-based; details: Human immunodeficiency virus 1, 92TH026, 168 h; procedure, shortened: as §3
[15] = Therapeutic index, ratio of CC50 for human MT2 cells to EC50 for HIV1 92HT599 infected in human MT2 cells; assay type: cell-based; details: read-out: TI
Procedure, shortened: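 TI was the mean CC50 (XTT, uninfected MT-2) divided by the mean EC50, determined for each cell line in each experiment.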

[16] = test system: Human immunodeficiency virus 1; assay: Antiviral activity HIV1 92TH014 infected in human PBMC after 7 days by scintillation counting; assay type: functional, organism-based; details: Human immunodeficiency virus 1, 92TH014, 168 h; procedure, shortened: as §3
[17] = Therapeutic index, ratio of CC50 for human PBMC to EC50 for HIV1 CMU06 infected in human PBMC; details: read-out: TI; procedure, shortened: as §4
[18] = Therapeutic index, ratio of CC50 for human PBMC to EC50 for HIV1 92TH014 infected in human PBMC; details: read-out: TI
Procedure, shortened: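 PHA-stimulated (4 μg/ml, 48 to 72 h) PBMCs pooled from at least two seronegative donors, kept with 20 U/ml IL-2, plated at 5 × 10⁴ cells/well. Infected with clinical isolate (final MOI ≅0.1) alongside nine compound concentrations in triplicate wells, 7 days. Supernatant reverse transcriptase activity measured. TI is mean PBMC CC50 divided by mean EC50.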

[19] = test system: Human immunodeficiency virus 1; assay: Antiviral activity HIV1 NL4-3 infected in human PBMC after 7 days by scintillation counting; assay type: functional, organism-based; details: Human immunodeficiency virus 1, NL4-3, 168 h; procedure, shortened: as §1
[20] = test system: Human immunodeficiency virus 1; assay: Antiviral activity against HIV1 NL4-3 infected in HEK293 cells assessed as decrease in virus production at 2 times EC90 after 72 hrs by beta-galactosidase reporter gene assay; assay type: functional
[21] = Therapeutic index, ratio of CC50 for human PBMC to EC50 for HIV1 NL4-3 infected in human PBMC; details: read-out: TI; procedure, shortened: as §4
[22] = test system: Human immunodeficiency virus 1; assay: Antiviral activity against HIV1 assessed as inhibition of virion maturation-associated CA/SP1 processing at 2 times EC90; assay type: functional, organism-based
[23] = test system: Human immunodeficiency virus 1; assay: Antiviral activity HIV1 ROJO infected in human PBMC after 7 days by scintillation counting; assay type: functional, organism-based; details: Human immunodeficiency virus 1, ROJO, 168 h; procedure, shortened: as §3
[24] = test system: Human immunodeficiency virus 1; assay: Selectivity ratio of EC50 for HIV1 harboring spacer peptide A1V mutant protein infected in human HeLa cells to EC50 for wild type HIV1 infected in human HeLa cells; assay type: functional; procedure, shortened: as §2
[25] = test system: Human immunodeficiency virus 1; assay: Antiviral activity against HIV1 harboring capsid I201V mutant protein infected in human HeLa cells assessed as decrease in viral infection after 72 hrs by beta-galactosidase reporter gene assay; assay type: functional, organism-based; details: Human immunodeficiency virus 1, HeLa

## CC(C)(C)c1ccc(C(Cn2cccc(C(F)(F)F)c2=O)NC2Cc3ccccc3C2)cc1 (stereo not given)
[1]
  EC50: 1.3 µM
[2]
  EC50: 0.12 µM
[3]
  EC50: > 3.2 µM
[4]
  EC50: 0.007 µM
[5]
  EC50: > 17 µM
[6]
  EC50: 12 µM
[7]
  selectivity ratio: 15
[8]
  EC50: > 17 µM
[9]
  inhibition: inactive
[10]
  EC50: > 17 µM
[11]
  EC50: 5.3 µM
[12]
  CC50 at 144 h: 15 µM
[13]
  selectivity ratio: < 1
[14]
  EC50: > 17 µM
[15]
  selectivity ratio: 90
[16]
  EC50: > 17 µM
[17]
  selectivity ratio: 14
[18]
  selectivity ratio: < 1
[19]
  EC50: 0.11 µM
[20]
  inhibition (INH): 92%
[21]
  selectivity ratio: 155
[22]
  inhibition: Active
[23]
  EC50: > 17 µM
[24]
  Ratio EC50: >16
[25]
  EC50: > 10 µM
